# Screens deposited in PubChem BioAssay by several laboratories.
# Tn6 DDE FP = inhibitors of Tn6 peptide binding to human fibrin DD(E). Fibrin DD(E) TRITC-Tn6 fluorescence polarization displacement. inhibition, % at 8.3 µM. hit rate 0.21% among 370,000;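 active = inhibition above a per-campaign cutoff: mean of compounds within control limits plus 3 SD, cut at about 15% in these data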;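 also: 0% = median of all compound wells on the plate and 100% = blocking peptide control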
# MT1-MMP act inh = inhibitors of human MT1-MMP activation | P50281 | hit rate 0.061% among 360,000 | HT1080 RFP-PRO-GFP cells, GFP/RFP ratio fluorescence, overnight; percent of plate control window, DMSO zero | GFP/RFP ratio change, % at 20 µM;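 active = GFP/RFP ratio change of at least 30% with cell ATP level not reduced by more than half and red fluorescence within 50% of control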
#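 Read-out: GFP/RFP fluorescence ratio; Test system: RFP-PRO-GFP reporter HT1080 cells; Compound dosing: single-point 20 µM compound, 1% DMSO; Times: overnight compound exposure at 37 °C.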
# Tn7 DDE FP = DD(E)-Tn7 binding inhibition, primary FP screen. FP displacement of FITC-Tn7 peptide from fibrin DD(E); 0% = median of compound wells per plate. P02675. hit rate 0.13% among 370,000. inhibition, % at 8.3 µM;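 active = inhibition above the mean of compounds falling within the control limits plus 3 SD of them, cut at about 14% in these data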;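 also: 0% = plate median of compound wells and 100% = 10 µM Aha-Tn7 peptide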
#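 Measure: % inhibition scaled between sample-field median and high-control FP; Test system: human fibrin DD(E); Quantity: 2 µM final DD(E) protein; Doses: one dose, 8.3 µM nominal; Schedule: compound with protein 10 min, then 3 h after probe, room temperature; Detection: fluorescence polarization; Medium: Tris buffer with calcium and detergent, pH 7.8.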
# ADAM10 inh = inhibitors of human ADAM10 | O14672 | recombinant ADAM10, EDANS/DABCYL FRET peptide cleavage, 3 h | inhibition, % at 7 µM | hit rate 0.62% among 370,000 | AID 720582;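 active = inhibition above a per-campaign cutoff equal to the mean of compounds falling between control-based bounds plus 3 SD, cut at about 20% in these data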;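 also: 0% = DMSO wells while the 100% control is not disclosed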
# ADAM17 inh = inhibitors of human ADAM17 | recombinant ADAM17, EDANS/DABCYL FRET peptide cleavage | AID 720648 | P78536 | hit rate 0.83% among 370,000 | inhibition, % at 6.95 µM;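 active = inhibition above the mean of compounds lying between control limits plus 3 SD, set per campaign, cut at about 8.5% in these data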;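 also: 0% = DMSO-only wells as the low control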
# Target sequence (P78536 215-824 limits assumed): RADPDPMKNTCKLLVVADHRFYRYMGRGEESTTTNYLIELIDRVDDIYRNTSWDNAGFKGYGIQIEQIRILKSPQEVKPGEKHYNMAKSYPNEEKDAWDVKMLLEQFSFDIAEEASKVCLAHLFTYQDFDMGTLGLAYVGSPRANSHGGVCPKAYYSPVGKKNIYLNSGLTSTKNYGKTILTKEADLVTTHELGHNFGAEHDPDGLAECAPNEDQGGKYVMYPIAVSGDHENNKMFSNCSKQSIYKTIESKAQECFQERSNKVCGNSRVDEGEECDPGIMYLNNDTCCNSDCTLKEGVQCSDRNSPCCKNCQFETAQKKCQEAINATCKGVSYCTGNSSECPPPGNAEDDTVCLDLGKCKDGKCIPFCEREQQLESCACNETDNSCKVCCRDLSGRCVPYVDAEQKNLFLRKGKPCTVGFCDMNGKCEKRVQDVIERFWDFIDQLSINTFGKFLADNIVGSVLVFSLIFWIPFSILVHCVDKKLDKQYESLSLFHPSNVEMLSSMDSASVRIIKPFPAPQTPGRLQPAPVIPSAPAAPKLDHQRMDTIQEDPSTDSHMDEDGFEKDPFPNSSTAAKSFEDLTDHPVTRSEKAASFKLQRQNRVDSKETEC
# ADAM10 confirm = human ADAM10 inhibition, confirmation; AID 743208; inhibition, % at 6.95 µM; hit rate 1% among 2,100; shares compounds with ADAM10 inh; ADAM10 QFRET peptide cleavage, EDANS fluorescence;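 active = inhibition above about 20% chosen separately for each screening run, limit read from the data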;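 also: 0% = DMSO wells and 100% = marimastat wells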
# ADAM17 counter = ADAM17 inhibition, counter-screen for ADAM10 exosite hits | shares compounds with ADAM10 inh | ADAM17 QFRET peptide cleavage, EDANS fluorescence | inhibition, % at 6.95 µM | hit rate 0.5% among 2,100;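 active = mean triplicate inhibition above the solvent-only control wells' mean plus 3 SD, cut at about 12% in these data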;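 also: 0% = DMSO wells and 100% = marimastat wells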
# ADAM10 ctr = ADAM10 inhibition, counter-screen for ADAM17 exosite hits. AID 743256. recombinant ADAM10, EDANS/DABCYL FRET peptide cleavage, 3 h. shares compounds with ADAM17 inh. inhibition, % at 6.95 µM. hit rate 47% among 2,900;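 active = mean inhibition over the triplicate runs exceeds the activity threshold set in the earlier primary screen, cut at about 20% in these data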;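 also: 0% = DMSO wells and 100% = marimastat wells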
# ADAM17 confirm = confirmation of inhibitors of human ADAM17 | shares compounds with ADAM17 inh | hit rate 65% among 2,900 | inhibition, % at 6.95 µM | recombinant ADAM17, EDANS/DABCYL QFRET peptide cleavage;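 active = mean inhibition across replicates above the hit cutoff set in the primary screen, cut at about 8.5% in these data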;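 also: 0% = DMSO wells and 100% = marimastat wells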
# * marks the source's active call; other numbers are inactive results; / = no result given. A selection: hits, their analogues and other compounds. The true share with any hit is near 1.6%.
SMILES,Tn6 DDE FP,MT1-MMP act inh,Tn7 DDE FP,ADAM10 inh,ADAM17 inh,ADAM10 ctr,ADAM17 confirm,others
Cc1ccc(Cn2nnnc2CN2CCC(n3nnc4cc(C)ccc43)CC2)cc1,-2,/,-3,10,9.3*,4,6,
COc1ccccc1OCCCn1cc(C(C)=O)c2ccccc21,2,3,-1,5,10*,-3,4,
COc1ccc(-n2nnnc2C(c2ccccc2OC(F)(F)F)N2CCC3(CC2)C(=O)NCN3c2ccccc2)cc1 (stereo unspecified),-6,-2,3,25*,9.4*,31*,15*,ADAM10 confirm=7;ADAM17 counter=2
COC(=O)C1=C(C(=O)OC)C2c3ccccc3C1c1ccccc12,-6,0,-10,12,11*,7,3,
CCOC(=O)C(O)(c1ccc(NC(=S)NC(=O)c2ccc(Cl)cc2Cl)c(C)c1)C(F)(F)F (stereo unspecified),3,-4,-4,29*,15*,47*,23*,
CCOC(=O)C(O)(c1ccc(NC(=S)NC(=O)c2ccc(Cl)cc2Cl)cc1)C(F)(F)F (stereo unspecified),1,-5,-11,18,9.6*,24*,14*,
COc1ccccc1OCCCn1cc(C(=O)C2CC2)c2ccccc21,-2,-6,1,6,0,/,/,
O=C(NN=Cc1ccc(N(CCCl)CCCl)cc1)C(=O)c1c[nH]c2ccccc12,-9,-5,3,11,15*,11,13*,
COP(=O)(C(=O)Nc1ccccc1)C(CC(C)C)NC(=O)OCc1ccccc1 (stereo unspecified),-1,/,4,11,-1,/,/,
O=C(NN=Cc1ccc(N(CCCl)CCCl)cc1)c1cc(=O)[nH]c(=O)[nH]1,1,10,1,5,6,/,/,
C#CCCC[C@@H]1OC(=O)CNC(=O)C([C@@H](C)CC)NC(=O)[C@@H]2CCCN2C(=O)C([C@@H](C)CC)OC(=O)[C@H](Cc2ccccc2)N(C)C(=O)[C@H](C(C)C)NC(=O)C1(C)C (stereo partly specified),3,0,4,3,-1,/,/,
CCC(C)C1NC(=O)C(NC(=O)C(CC(C)C)N(C)C(=O)C2CCCN2C(=O)C(C)O)C(C)OC(=O)C(Cc2ccc(OC)cc2)N(C)C(=O)C2CCCN2C(=O)C(CC(C)C)NC(=O)[C@H](C)C(=O)[C@H](C(C)C)OC(=O)CC1O (stereo partly specified),1,-36,-5,26*,12*,2,5,ADAM10 confirm=0;ADAM17 counter=-1
COC(=O)C1=C(c2ccc(F)cc2OCc2ccccc2)C[C@@H]2CC[C@H]1N2C(=O)NCc1cccc(C(F)(F)F)c1,-8,-9,0,24*,16*,19,13*,ADAM10 confirm=7;ADAM17 counter=2
Cn1c(O)c(C=NCCN2CCNCC2)c(=O)[nH]c1=O,1,1,8,5,-6,/,/,
Cc1ccc(OCCOc2cccc(C=C3C(=O)NC(=O)NC3=O)c2)cc1,-3,3,-3,10,9.2*,-2,-1,
O=C(O)C1=CC2c3ccccc3C1c1ccccc12,-10,-4,0,-7,-1,/,/,
CCn1c(P(C)(=O)O)nc2cc(NC(=O)c3ccccc3F)ccc21,7,-3,7,-7,-1,/,/,
Cc1nn(Cc2ccccc2)c(Cl)c1C(=O)OCC(=O)N1CCCC1,-2,1,-2,4,0,/,/,
COC(=O)C1=C(c2ccc(OC(F)(F)F)cc2)C[C@@H]2CC[C@H]1N2C(=O)NCCOc1ccc(OC)cc1,-6,-1,-2,2,4,/,/,
Cc1ccc(NP(=O)(Oc2ccccc2F)Oc2ccccc2F)cc1C,1,-12,-14,26*,9.6*,23*,12*,ADAM10 confirm=8;ADAM17 counter=2
Cc1cc(C)cc(OCCOc2cccc(C=C3C(=O)NC(=O)NC3=O)c2)c1,3,3,2,1,0,/,/,
CCOc1cc(CNCCc2c[nH]c3ccccc23)cc(Cl)c1OCC,-6,4,-15,27*,14*,3,1,ADAM10 confirm=0;ADAM17 counter=0
CNC(=O)Oc1cccc2c1OC(C)(C)O2,2,4,4,-17,-8,/,/,
COC(=O)C1=C(c2ccc(F)cc2OCc2ccccc2)C[C@@H]2CC[C@H]1N2C(=O)NCCOc1ccccc1,0,-4,2,11,4,/,/,
COc1ccc(-n2nnnc2C(c2ccccc2OC(F)(F)F)N2CCC(n3c(=O)[nH]c4ccccc43)CC2)cc1 (stereo unspecified),-3,3,6,30*,10*,34*,20*,ADAM10 confirm=7;ADAM17 counter=2
SMILES,Tn6 DDE FP,MT1-MMP act inh,Tn7 DDE FP,ADAM10 inh,ADAM17 inh,ADAM10 ctr,ADAM17 confirm,others
CCCOc1ccc(C(=O)NC(=S)N2C[C@H]3C[C@H](C2)c2cccc(=O)n2C3)cc1,-1,1,8,-8,0,/,/,
CC12CC(=O)C3C(CCC4CC(=O)C=CC43C)C1CCC2=O (stereo unspecified),1,1,5,-4,-5,/,/,
S=C(NCCc1ccccc1)N1Cc2ccc(Br)cc2-n2nncc2C1,-3,/,1,17,11*,25*,14*,
COC(=O)C1=C(c2ccc(F)cc2OCc2ccccc2)C[C@@H]2CC[C@H]1N2C(=O)NCc1cccc(OC)c1,3,-5,7,17,0,/,/,
COC(=O)C1=C(c2ccc(F)cc2OCc2ccccc2)C[C@@H]2CC[C@H]1N2C(=O)NCCc1ccc(F)cc1,-6,-12,5,27*,11*,29*,13*,ADAM10 confirm=9;ADAM17 counter=2
COC(=O)C1=C(c2ccc(F)cc2OCc2ccccc2)C[C@@H]2CC[C@H]1N2C(=O)NCc1ccc(N(C)C)cc1,0,1,2,20*,9.7*,14,7,ADAM10 confirm=7;ADAM17 counter=3
C[C@]12CCC(=O)C[C@@H]1CC[C@@H]1[C@@H]2CC[C@]2(C)[C@@H](O)CC[C@@H]12,-1,1,5,-14,-2,/,/,
CCOC(=O)c1cncn1[C@@H](C)c1ccccc1,4,5,-6,0,0,/,/,
